This is an account of results in ChEMBL document CHEMBL1138785, “Stereoselective synthesis of sugar-modified enyne analogues of adenosine and uridine. Interaction with S-adenosyl-L-homocysteine hydrolase and antiviral and cytotoxic effects” (J Med Chem, 2004).

The test system of data set [1] is HeLa. The experiment in a line: Minimum inhibitory concentration required to inhibit vesicular stomatitis virus. It is filed as functional. The conditions noted are these: Homo sapiens. Put shortly:
(§1)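 HeLa cell cultures infected with vesicular stomatitis virus, Coxsackie B4 virus or respiratory syncytial virus. The read-out is the minimum inhibitory concentration (MIC), with compounds tested up to 100 or 700 μM.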

A short description of data set [2]: Minimum cytotoxic concentration was determined. The conditions noted are these: human. The essentials: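 Human embryonic lung (HEL) cell cultures, run alongside the CMV (AD-169, Davis) and VZV (OKA, 07/1) antiviral tests. Minimum cytotoxic concentration is the lowest compound level that causes cytotoxicity.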
In data set [3] the test system is HeLa. The experiment in a line: Minimum inhibitory concentration required to inhibit Coxsackie B4 virus. It counts as functional. The conditions noted are these: Homo sapiens. Put shortly: as §1
Data set [4] deals with HeLa. The experiment in a line: Minimum inhibitory concentration required to inhibit respiratory syncytial virus. It is filed as functional. The conditions noted are these: Homo sapiens. Put shortly: as §1
The subject of data set [5] is MT4. The experiment in a line: Ratio of cytotoxicity to antiviral activity was determined. It is filed as functional, Homo sapiens. The essentials: (§2)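 MT-4 cells infected with HIV-1 (strain IIIB) or HIV-2 (strain ROD), with viability read by MTT. The read-out is the 50% inhibitory concentration (IC50). CC50 was measured in MT-4 cells, and the selectivity index was calculated as CC50/IC50.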

Data set [6] relates to Human immunodeficiency virus 2. The experiment in a line: Inhibition concentration required to inhibit ROD strain was determined by MT-4/MTT assay. It counts as functional, organism-based. Put shortly:
as §2

In data set [7] the test system is Human immunodeficiency virus 1. The experiment in a line: Inhibition concentration required to inhibit HIV-1 was determined by MT-4/MTT assay. It counts as functional, organism-based. The essentials: as §2
Data set [8] deals with Human immunodeficiency virus 1. The experiment in a line: Inhibition concentration required to inhibit HIV-IIIB was determined by MT-4/MTT assay. It counts as functional, organism-based. Put shortly:
as §2

The subject of data set [9] is Human immunodeficiency virus 2. The experiment in a line: Inhibition concentration required to inhibit HIV-2 was determined by MT-4/MTT assay. It is filed as functional, organism-based. Put shortly: as §2
For data set [10], the target named is T1, Adenosylhomocysteinase (Homo sapiens, UniProt P23526). The experiment in a line: Rate at which the compound inactivates human placental AdoHcy hydrolase enzyme was determined. It is filed as functional. The essentials:
(§3)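 Recombinant enzyme (2.5 μg) preincubated with inhibitor at 0–200 μM for 0–20 min at 37 °C in 50 mM potassium phosphate, pH 7.2, 1 mM EDTA. Residual synthetic-direction activity was measured with 1 mM Ado and 1 mM Hcy for 1 min at 37 °C, stopped with HClO4, and AdoHcy quantified by reversed-phase HPLC at 258 nm. Ki and kinact came from fitting kobs = kinact[I]/(Ki+[I]).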
Target sequence in this assay (P23526 2-432 limits assumed): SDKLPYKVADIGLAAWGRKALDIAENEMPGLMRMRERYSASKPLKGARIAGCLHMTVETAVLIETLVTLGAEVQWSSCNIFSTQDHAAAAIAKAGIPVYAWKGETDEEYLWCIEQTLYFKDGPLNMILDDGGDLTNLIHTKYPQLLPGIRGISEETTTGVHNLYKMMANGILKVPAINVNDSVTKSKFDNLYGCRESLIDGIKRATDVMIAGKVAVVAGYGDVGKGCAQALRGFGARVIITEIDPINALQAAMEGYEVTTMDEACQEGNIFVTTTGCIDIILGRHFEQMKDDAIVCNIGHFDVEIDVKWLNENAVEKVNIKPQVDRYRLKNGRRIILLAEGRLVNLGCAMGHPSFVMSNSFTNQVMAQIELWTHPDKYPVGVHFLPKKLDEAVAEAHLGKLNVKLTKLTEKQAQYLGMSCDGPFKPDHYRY

Data set [11] deals with T1, Adenosylhomocysteinase. The experiment in a line: Inhibition of recombinant human placental AdoHcy hydrolase. The essentials: as §3
Target sequence in this assay (P23526 whole entry): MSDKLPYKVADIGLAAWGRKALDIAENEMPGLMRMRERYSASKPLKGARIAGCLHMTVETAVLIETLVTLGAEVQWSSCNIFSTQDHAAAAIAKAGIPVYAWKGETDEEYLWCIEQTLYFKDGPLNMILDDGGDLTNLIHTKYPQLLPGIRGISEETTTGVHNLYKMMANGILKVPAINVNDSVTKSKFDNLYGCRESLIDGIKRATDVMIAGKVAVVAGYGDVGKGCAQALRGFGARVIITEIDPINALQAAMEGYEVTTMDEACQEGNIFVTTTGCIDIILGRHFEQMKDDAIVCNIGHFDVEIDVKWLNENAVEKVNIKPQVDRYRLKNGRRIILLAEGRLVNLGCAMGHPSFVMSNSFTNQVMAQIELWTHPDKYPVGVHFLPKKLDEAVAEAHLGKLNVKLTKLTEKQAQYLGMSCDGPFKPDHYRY
Data set [12] has as its system Cytomegalovirus. The experiment in a line: Activity against CMV (AD-169 strain) was determined. It is filed as functional, organism-based. The conditions noted are these: Human betaherpesvirus 5. Put shortly:
(§4)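 Human embryonic lung (HEL) cell cultures infected with human cytomegalovirus, AD-169 or Davis strain. The read-out is the 50% effective concentration (EC50). Cytotoxicity was measured in the same cells as the 50% cytotoxic concentration (CC50).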

Data set [13] relates to Cytomegalovirus. The experiment in a line: Activity against CMV (Davis strain) was determined. The conditions noted are these: Human betaherpesvirus 5. It is filed as functional, organism-based. The essentials: as §4
Data set [14] deals with T1, Adenosylhomocysteinase. The experiment in a line: Inhibition of recombinant Placental Adenosylhomocysteinase.
Target sequence in this assay (P23526 whole entry): as above
The target of data set [15] is T1, Adenosylhomocysteinase.
Target sequence in this assay (P23526 2-432 limits assumed): as the sequence (P23526 2-432 limits assumed) above

Molecules are shown by their SMILES. Bounds are passed on as bounds.

For `C#C/C=C\[C@H]1OC(n2ccc(=O)[nH]c2=O)[C@H](O)[C@@H]1O` (some centres not stated), the MIC in data set [1], in [3] and in [4] was above 100 µM throughout. The molecule also returned an MCC in data set [2] of at least 350 µM. Also, in [5], the CC50/IC50 was found to be 7.
Turning to `C#C/C=C\[C@H]1OC(n2cnc3c(N)ncnc32)[C@H](O)[C@@H]1O` (some centres not stated), the MIC in data set [1], in data set [3] and in [4] was above 700 µM each time. This molecule also returned an MCC in data set [2] of at least 350 µM.
`O=c1ccn(C2O[C@H](/C=C/C#CI)[C@@H](O)[C@H]2O)c(=O)[nH]1` (some centres not stated): the IC50 in data set [6], in data set [7], in data set [8] and in [9] was 1800 nM each time. Moreover, the MIC in [1], in [3] and in data set [4] was above 100 µM each time. This molecule also came in with an MCC in data set [2] of at least 50 µM. In addition, the CC50/IC50 in data set [5] amounted to 3.
Turning to `Nc1ncnc2c1ncn2C1O[C@H](/C=C/C#CI)[C@@H](O)[C@H]1O` (some centres not stated), the IC50 in data set [6], in data set [7], in [8] and in data set [9] was 1100 nM throughout. Besides, the MIC in [1], in data set [3] and in data set [4] was above 100 µM in each case. Besides, in data set [2], the MCC is at least 50 µM. This molecule returned a K inact in data set [10] of 1.49 min⁻¹. Further, the CC50/IC50 in data set [5] worked out at 7. In addition, the Ki in [11] is 118000 nM.
As for `C#C/C=C/[C@H]1OC(n2ccc(=O)[nH]c2=O)[C@H](O)[C@@H]1O` (some centres not stated), the MIC in data set [1], in [3] and in data set [4] was above 700 µM in each case. Also, the MCC in [2] was at least 350 µM.
`C#C/C=C/[C@H]1OC(n2cnc3c(N)ncnc32)[C@H](O)[C@@H]1O` (some centres not stated): the EC50 turned out to be 50000 nM in data set [12] and 30000 nM in data set [13]. The MIC in data set [1], in data set [3] and in data set [4] was above 100 µM throughout. In data set [2], this molecule yielded an MCC of at least 350 µM. Further, in [14], the Ki came to 550 nM. In [15], this molecule yielded a K inact of 2.57 min⁻¹.
In [2], `CCOC(=O)/C=C\C#C[C@H]1OC(n2cnc3c(N)ncnc32)[C@H](O)[C@@H]1O` (some centres not stated) showed an MCC of at least 11 µM.
